Data reported in PMC10246574 (International Journal of Nanomedicine, 2023).
Values after ≈ are worked out from the molar mass of the structure shown.

How the values were obtained:
[1] = tested on: chorio-allantoic membrane of fertilized hen's eggs; assay: Hen's egg chorio-allantoic membrane; conditions: for irritation score (IS): 30 µL applied, observed 300 s; for irritation category: from IS
Summary of the method: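 Fertilized hen's eggs (7–10 days) incubated at 37.5 ± 0.5 °C and 62.5 ± 7.5% humidity with rotation. Shell over the air cell opened, membrane moistened with saline and removed. 30 µL sample applied to the CAM. First hemorrhage, vascular lysis and coagulation timed over 300 s; IS = [(301−h)×5]/300 + [(301−l)×7]/300 + [(301−c)×9]/300. CAM also imaged at 0, 5 and 60 min. Controls: 1% w/v SLS and normal saline.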

[2] = Cytotoxicity by MTT assay in HaCaT cells; type: cell-based; conditions: human, HaCaT cells (immortalized epidermal keratinocytes)
Summary of the method: (§1)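 Thawed cells grown in DMEM with 10% v/v fetal calf serum, 1 mM L-glutamine, penicillin and streptomycin at 37 °C, 5% CO2. Seeded at 3 × 10^5 (HaCaT) or 3.5 × 10^5 (Hs68) cells/well for 24 h. Treated with oil at 0–100 µg/mL for 48 h. MTT (5 mg/mL solution) added for 4 h; formazan dissolved in DMSO; A578 and A630.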

[3] = tested on: human skin; conditions: daily application under occlusive patch, human volunteers; cited from earlier work
[4] = Cytotoxicity by MTT assay in Hs68 cells; type: cell-based; conditions: human, Hs68 cells (foreskin fibroblasts)
Summary of the method: as §1

[5] = tested on: rabbit skin; conditions: rabbits, ref Acid (1987) [48], cited from earlier work

Question: Which results are given for `CCCCCCCCCCCCOS(=O)(=O)[O-].[Na+]` [SLS, sodium lauryl sulphate]?
Answer: irritation score (IS) [1]: 12.5 ± 0.3; irritation category [1]: severe irritation

Question: What does the source list for `CCCCC/C=C\C/C=C\CCCCCCCC(=O)O` [linoleic acid]?
Answer: IC20 at 48 h [2]: 100 µg/mL (≈ 357 µM); viability at 48 h, 100 µg/mL [2]: 73.8 ± 5.8%; irritation score (IS) [1]: 0.0 ± 0.0; irritation category [1]: no irritant effect; irritation of human skin [3]: found to produce irritation; IC20 at 48 h [4]: > 100 µg/mL; viability at 48 h, 100 µg/mL [4]: > 90%

Question: With `CCCCCCCC/C=C\CCCCCCCC(=O)O` [oleic acid] as the compound, how does the IC20 at 48 h [2] read?
Answer: 100 µg/mL (≈ 354 µM)

Question: What about the viability at 48 h, 100 µg/mL [2] of the same compound?
Answer: 82.2 ± 6.1%

Question: And the “irritation score (IS)” value [1]?
Answer: 0.0 ± 0.0

Question: What about the irritation category [1] of the same compound?
Answer: no irritant effect

Question: What about the “irritation of human skin” value [3] of the same compound?
Answer: not found to be irritating

Question: And the IC20 at 48 h [4]?
Answer: > 100 µg/mL

Question: What about the viability at 48 h, 100 µg/mL [4] of the same compound?
Answer: > 90%

Question: And the “primary irritation index (PII)” value ([5]; single insult occlusive patch test)?
Answer: 0.5

Question: And the erythema ([5]; oleic acid after 24 h, palmitic acid after 2–24 h)?
Answer: moderate erythema

Question: Which IC20 at 48 h [2] does the source give for `CCCCCCCCCCCCCCCC(=O)O` [palmitic acid] here?
Answer: 100 µg/mL (≈ 390 µM)

Question: And the viability at 48 h, 100 µg/mL [2]?
Answer: 75.9 ± 3.5%

Question: And the “irritation score (IS)” value [1]?
Answer: 0.0 ± 0.0

Question: What about the “irritation signs on CAM after 60 min of exposure” value ([1]; 60 min) of the same compound?
Answer: vascular lysis was detected

Question: What about the irritation category [1] of the same compound?
Answer: no irritant effect

Question: And the “irritation of human skin” value [3]?
Answer: not found to be irritating

Question: What about the IC20 at 48 h [4] of the same compound?
Answer: > 100 µg/mL

Question: And the viability at 48 h, 100 µg/mL [4]?
Answer: > 90%
